This is a sample that favours compounds with a hit; in the whole collection about 2.8% have one here.
PAFAH2 FP inh = PAFAH2 enzyme inhibitors, primary screen, biochemical, fluorescence polarization, human | Platelet-activating factor acetylhydrolase 2, cytoplasmic (Homo sapiens), Q99487 | recombinant PAFAH2, FP-rhodamine activity probe | inhibition, % at 3.39 µM | 340,000 compounds, 0.99% hits | AID 492956, 2010;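 active = inhibition above the mean over all tested compounds plus 3 SD, cut at about 30% in these data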;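 note: inhibitors block probe labeling of enzyme so polarization drops; 0% = enzyme with DMSO and 100% = wells lacking PAFAH2 protein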
mABHD4 FP = ABHD4 inhibitors, primary screen, biochemical, fluorescence polarization, mouse; 370,000 compounds, 0.54% hits; inhibition, % at 8.92 µM; (Lyso)-N-acylphosphatidylethanolamine lipase (Mus musculus), Q8VD66; purified mABHD4, FP-Rh probe fluorescence polarization; AID 720543, 2013;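 active = inhibition exceeding the mean over every tested compound plus 3 SD, cut at about 30% in these data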;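 note: 0% = plate median of compound wells and 100% = S159A mutant with DMSO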
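assay system = mABHD4 protein | compound dosing = single nominal dose of 8.92 µM, 0.89% DMSO final | read-out basis = percent inhibition of probe binding, normalized to plate controls | schedule = Enzyme–compound pre-incubation 45 min, then probe 60 min, both 25 °C | detection = fluorescence polarization, excitation 525 nm, emission 598 nm, BODIPY TMR filters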
PAFAH1B3 FP inh = PAFAH1B3 enzyme inhibitors, primary screen, biochemical, fluorescence polarization, human | inhibition, % at 3.39 µM | recombinant PAFAH1B3, FP-rhodamine probe | 340,000 compounds, 0.28% hits;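 active = inhibition above the screen-wide average of all tested compounds plus 3 SD, cut at about 25% in these data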;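 note: 0% = enzyme with DMSO only and 100% = wells lacking PAFAH1B3 protein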
PAFAH1B2 FP inh = PAFAH1B2 enzyme inhibitors, primary screen, biochemical, fluorescence polarization, human. Platelet-activating factor acetylhydrolase IB subunit alpha2 (Homo sapiens), P68402. recombinant PAFAH1B2, FP-rhodamine activity probe. inhibition, % at 3.39 µM. 340,000 compounds, 1.2% hits. AID 492953, 2010;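 active = inhibition above the mean of all tested compounds plus 3 SD, cut at about 24% in these data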;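 note: 0% = enzyme with DMSO and 100% = wells lacking PAFAH1B2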
Target sequence (P68402 whole entry, looked up): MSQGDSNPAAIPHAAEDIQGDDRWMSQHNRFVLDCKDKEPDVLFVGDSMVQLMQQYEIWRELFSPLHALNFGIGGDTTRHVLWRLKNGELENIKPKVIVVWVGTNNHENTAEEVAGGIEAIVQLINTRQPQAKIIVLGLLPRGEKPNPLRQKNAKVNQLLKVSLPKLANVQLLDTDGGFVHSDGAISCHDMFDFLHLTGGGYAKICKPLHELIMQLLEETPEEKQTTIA
HTRA1 inh = HTRA1 serine protease inhibitors, primary screen, biochemical, fluorescence polarization, HTS. 340,000 compounds, 0.5% hits. Q92743. inhibition, % at 5.96 µM. AID 504803, 2011. recombinant HTRA1, FP-rhodamine activity-based probe; in the data active = inhibition above about 36%;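 note: 0% = enzyme with DMSO and 100% = wells lacking enzyme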
pPAFAH FP inh = pPAFAH enzyme inhibitors, primary screen, biochemical, fluorescence polarization, human. Platelet-activating factor acetylhydrolase (Homo sapiens), Q13093. recombinant pPAFAH, FP-rhodamine probe fluorescence polarization. inhibition, % at 3.39 µM. 330,000 compounds, 1.5% hits. AID 463082, 2010;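 active = inhibition above the mean inhibition across the screen plus 3 SD, cut at about 25% in these data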;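 note: inhibitors block binding of the rhodamine activity-based probe so polarization drops; 0% = enzyme with DMSO and 100% = wells lacking pPAFAH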
Target sequence (Q13093 whole entry, looked up): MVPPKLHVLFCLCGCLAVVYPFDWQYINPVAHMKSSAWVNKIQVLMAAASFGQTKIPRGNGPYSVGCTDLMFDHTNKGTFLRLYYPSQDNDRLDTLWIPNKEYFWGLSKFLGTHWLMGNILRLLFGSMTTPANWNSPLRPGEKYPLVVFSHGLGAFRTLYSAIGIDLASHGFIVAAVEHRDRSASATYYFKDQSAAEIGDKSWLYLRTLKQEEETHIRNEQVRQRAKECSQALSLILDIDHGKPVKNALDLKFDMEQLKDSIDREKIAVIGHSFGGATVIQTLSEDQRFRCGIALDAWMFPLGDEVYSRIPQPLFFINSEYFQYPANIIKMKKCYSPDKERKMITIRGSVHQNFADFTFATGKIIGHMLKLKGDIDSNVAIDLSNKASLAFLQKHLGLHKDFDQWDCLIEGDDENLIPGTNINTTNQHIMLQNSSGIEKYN
HTRA1 conf = HTRA1 protease inhibitors, retest, confirmation, biochemical, fluorescence polarization; inhibition, % at 5.96 µM; recombinant HTRA1, FP-rhodamine activity-based probe; AID 540248, 2011; 1,600 compounds, 66% hits; shares compounds with HTRA1 inh;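 active = mean inhibition over three repeats above a set limit taken from the earlier primary screen, cut at about 37% in these data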;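 note: 0% = HTRA1 with DMSO and 100% = wells lacking HTRA1; inhibitors block probe binding so polarization drops and inhibition rises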
Numbers without * were called inactive; x = no result given; + = active, no number.

SMILES	PAFAH2 FP inh	mABHD4 FP	PAFAH1B3 FP inh	PAFAH1B2 FP inh	HTRA1 inh	pPAFAH FP inh	HTRA1 conf
CCCCCCCCCCCCCCCCn1cc[n+](CC(C)=O)c1	4.7	x	1.0	4.8	72.0*	x	85.6*
Cc1ccc(S(=O)(=O)Nc2ccc3oc(=O)sc3c2)c(C)c1	8.1	-20.5	-0.9	28.0*	36.9*	15.7	0.6
Cc1ccc(-n2c(SCC(=O)Nc3ccc4cn[nH]c4c3)nnc2-c2ccccc2)cc1	x	-101.0	x	x	x	x	x
O=C(O)c1cc(-n2nnnc2SCc2ccccc2F)ccc1Cl	-0.4	2.0	2.2	0.7	-4.0	1.2	x
Cc1nn(-c2ccccc2)c2c1C(c1ccc(O)c(O)c1)N1C(=N2)C(Nc2ccccc2)=Nc2ccccc21 (stereo unspecified)	-12.5	4.0	4.1	-4.6	50.5*	4.2	53.2*
CCCCN1CCS(=O)(=O)N(Cc2cn(Cc3ccccc3Br)nn2)C(C(=O)OC)C1 (stereo unspecified)	x	0.0	x	x	x	x	x
CC1(c2nnnn2C2CCCCC2)CSCC(=O)N1CCc1ccc(O)cc1 (stereo unspecified)	x	1.0	x	x	x	x	x
CN(/N=C/c1ccccc1Cl)c1ncc(Cl)cc1C(F)(F)F	5.3	-1.8	3.2	5.6	2.9	3.6	x
C[C@H]1COc2cc(N3CCCC3)ccc2S(=O)(=O)N1C	x	6.9	x	x	x	x	x
NC[C@@H]1O[C@H](C23CC4CC(CC(C4)C2)C3)Cc2c1ccc(O)c2O	0.8	20.9	11.2	3.3	60.3*	13.9	73.2*
O=C1/C(=C\c2ccc(O)c(O)c2)C(c2ccccc2)=NN1c1ccccc1	27.4	27.9	21.2	5.8	58.0*	x	97.1*
COC(=O)[C@H](CC(C)C)N(CCCc1cn(Cc2ccc(C)cc2)nn1)S(=O)(=O)c1ccccc1Br	x	-0.5	x	x	x	x	x
CCOc1ccccc1CNc1ccc(O)cc1	34.6*	57.0*	25.7*	20.7	61.2*	x	24.0
C[C@H]1[C@@H](NC(=O)c2ccc(C(F)(F)F)cc2)CC[C@@]23CCCN2C(=O)CCC[C@@H]13	x	1.6	x	x	x	x	x
CCN(CC)C(=O)c1ccc2c(c1)NC(=O)C(C)(C)O2	x	-3.0	x	x	x	x	x
CCC[C@H]1[C@@H](NC(=O)c2ccc(N(C)C)cc2)CC[C@@]23CCCN2C(=O)CCC[C@@H]13	x	4.1	x	x	x	x	x
O=C(NC1CCCCC1)C(c1ccc(O)c(O)c1)N(C(=O)Cn1nnc2ccccc21)c1cccc(O)c1 (stereo unspecified)	1.1	14.3	10.4	1.0	47.5*	9.8	49.2*
Cc1ccc(NC2=Nc3ccccc3N3C2=Nc2c(c(C)nn2-c2ccccc2)C3c2ccc(O)c(O)c2)cc1 (stereo unspecified)	-22.4	-23.4	-12.7	-9.0	37.0*	x	54.8*
O=C(COC(=O)c1ccccc1C(=O)N1CCN(c2ccc(F)cc2)CC1)NCc1ccccc1	19.9	-2.3	11.9	3.7	-6.1	8.0	x
CCn1c(=O)n(CC(=O)N2CCCN(Cc3ccccc3)CC2)c(=O)c2ccccc21	x	3.5	x	x	x	x	x
O=C(N/N=C/c1cc(Br)c(O)c(Br)c1)c1cc2c(ccc3ccccc32)o1	29.2	11.3	43.0*	49.2*	45.7*	x	49.0*
O=c1[nH]c(Cc2cccs2)nc2ccccc12	-3.4	1.6	0.8	0.6	-2.6	3.7	x
CCOC(=O)CCC(NC(=O)c1ccc(NCN2C(=O)c3ccccc3C2=O)cc1)C(=O)OCC (stereo unspecified)	-0.2	-7.0	-0.4	-1.4	-1.3	0.8	x
C=CCN(CC#Cc1ccccc1)CC=C	x	0.0	x	x	x	x	x
O=[N+]([O-])c1ccc(Sc2cccc[n+]2[O-])c2nonc12	90.0*	26.5	82.7*	56.2*	81.1*	x	101.5*
SMILES	PAFAH2 FP inh	mABHD4 FP	PAFAH1B3 FP inh	PAFAH1B2 FP inh	HTRA1 inh	pPAFAH FP inh	HTRA1 conf
COc1ccc(Sc2nc(-c3ccccn3)ncc2OC)cc1	8.1	-0.1	5.8	4.8	61.8*	15.3	54.1*
CCc1cc(C(=O)Nc2nc(-c3ccccn3)cs2)sc1C	0.8	-3.5	9.9	-0.4	36.9*	8.9	20.4
O=[N+]([O-])c1ccccc1/C=N/OCc1ccccc1	6.1	-0.9	-1.9	6.4	-3.3	5.0	x
COc1cc(CNc2ccc(N3CCCC3)cc2)cc(Cl)c1OC	-3.8	22.5	9.8	6.8	40.5*	28.2*	28.1
Nc1ccccc1N=Nc1ccccc1N	10.9	9.3	4.5	6.2	41.9*	13.4	38.6*
CCOc1cc(CNc2ccc(N3CCCC3)cc2)cc(Cl)c1OC	12.7	27.7	3.3	1.1	55.4*	23.0	23.4
Brc1ccc(C=Nc2ccc(Nc3ccccc3)cc2)s1	-4.2	x	6.7	8.1	72.6*	10.6	94.3*
CCc1ccc(CNc2ccc(O)cc2)cc1	24.9	x	23.7	20.0	72.6*	24.1	52.4*
C=CCN1C(=O)[C@@H](CC(=O)N2CCCC2)[C@]2(C(=O)OCC)CCCCC/C=C/12	x	2.0	x	x	x	x	x
CN(c1ccccc1)S(=O)(=O)c1cccc(C(=O)OCC(=O)NCc2ccco2)c1	24.2	-0.8	6.5	5.6	-1.3	7.4	x
COc1cccc(/C=N/Nc2ncnc3c2ncn3Cc2ccccc2)c1O	15.3	25.0	3.4	2.9	41.3*	6.9	47.4*
CC(C)c1cc(C(C)C)c(S(=O)(=O)N2CCCC(C(=O)N3CCN(Cc4ccccc4)CC3)C2)c(C(C)C)c1 (stereo unspecified)	x	3.3	x	x	x	x	x
Cc1csc(NC(=O)c2ccc(COc3ccc(Cl)c(Cl)c3)o2)n1	x	4.4	x	x	x	x	x
COc1cccc(NC(=O)C2CCCN2C(=O)NCc2ccccc2)c1 (stereo unspecified)	x	-3.8	x	x	x	x	x
O=c1c(O)c(-c2ccc(O)c(O)c2)oc2cc(O)ccc12	66.4*	27.1	37.6*	14.9	39.2*	x	35.2
CCC(=O)NC(c1ccc(C)cc1)c1cc([N+](=O)[O-])c2cccnc2c1O (stereo unspecified)	9.1	8.6	6.6	1.9	37.5*	32.1*	71.1*
Cc1ccc(CNC(=O)O[C@H]2CC[C@@]34CCCN3C(=O)CCC[C@H]4[C@H]2C)o1	x	-0.8	x	x	x	x	x
CCN(CC)C(=O)CC[C@H]1CC[C@]2(CCCN(S(=O)(=O)C3CCCCC3)C2)O1	x	-2.7	x	x	x	x	x
Nc1ccc2c(c1)C(=O)C(=O)c1ccccc1-2	62.5*	25.0	75.8*	25.1*	42.0*	15.2	33.6
Cc1cccc(CNC(=O)NC2CCCCN(Cc3cccc(Cl)c3)C2=O)c1 (stereo unspecified)	x	1.5	x	x	x	x	x

Source: PubChem (The Scripps Research Institute Molecular Screening Center)
